# Assay results reported in paper PMC10692396 (Acta Pharmaceutica Sinica. B, 2023).
# Columns and labels:
# [1] = tested on: intracranial glioma tumor U87MG; assay: Intracranial U87MG-luc tumor model in nude mice; format: in vivo; settings: for median survival time: control 41 days
# [2] = tested on: U251 GBM xenograft tumors; assay: U251 subcutaneous xenograft in nude mice; format: in vivo; settings: for expression of angiogenic markers CD31 and CD105: U251 tumor tissues; for expression of angiogenic markers CD31 and CD105 / expression of M2 phenotype macrophage marker(s) (CD206): IHC; for expression of M2 phenotype macrophage marker(s) (CD206): tumor tissue; for tumor volume reduced: U251 xenograft
# [3] = tested on: M2 markers CD206 and ARG1 in BMDM cells; assay: In vitro differentiation of BMDMs; format: cell-based, mouse; settings: BMDM stimulated with CSF1, IL4, IL13; compound 100 nmol/L, 48 h
# Outline: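 Mouse BMDMs were seeded at 2.5 × 10^6/well and grown 7 days in 10 ng/mL CSF1. CD206 and ARG1 were measured by flow cytometry. Three independent experiments, t-test.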
# [4] = tested on: cells with high expression of Aurora-B; assay: Cytotoxicity in Aurora-B high cells; format: cell-based; settings: data not shown
# [5] = tested on: recurrent high-grade glioma; assay: First-in-human phase I trial; format: in vivo, patients
# PDGFRα (V561D) = PDGFRα (V561D) (Homo sapiens, UniProt P16234, V561D); assay: ELISA kinase assay; format: biochemical
# HUVEC = assay: VEGF-stimulated cell viability; format: cell-based; settings: Homo sapiens, 72 h, read-out: IC50 HUVEC cell viability
# [6] = tested on: D283 medulloblastoma xenograft; assay: D283 subcutaneous xenograft in NOD-SCID mice; format: in vivo; settings: oral, 14 days
# Outline: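 D283 cells (5 × 106 in 200 μL, half Matrigel) were injected s.c. into the right flank of NOD-SCID mice. Mice were randomized at about 120 mm3 (n = 9/group) and dosed orally twice daily. Tumor size (caliper) and body weight were taken three times weekly. Mice were euthanized after 14 days of dosing and tumors weighed.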
# VEGFR-3 = VEGFR-3 (Homo sapiens, UniProt P35916); assay: ELISA kinase assay; format: biochemical
# [7] = tested on: neovascularization in chick embryos; assay: Chicken chorioallantoic membrane; format: in vivo; settings: CAM assay, 48 h
# Outline: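 Fertilized eggs were incubated 7 days at 37 °C, 50% humidity. Suction at the broad end made a false air sac, and a 1 cm2 shell window was opened. Glass coverslips (0.5 cm × 0.5 cm) soaked in test compound or vehicle were laid between preexisting vessels, followed by a further 48 h incubation. Neovascular zones beside the coverslips were photographed under a stereomicroscope.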
# DBT mouse glioma [8] = assay: DBT subcutaneous model in immunocompetent mice; format: in vivo, BALB/c mice; settings: 10 mg/kg twice daily
# Outline: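 BALB/c mice received 5 × 10^6 DBT cells in 200 μL PBS s.c. in the right flank. At about 120 mm3 they were randomized to control or 10 mg/kg (n = 6/group), dosed orally twice daily. Tumor size and body weight were measured three times weekly, and growth was expressed as RTV, mean ± SEM. CD8 was stained by IHC and scored by the multiplicative quick score method.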
# phosphorylation of CSF1R = assay: Western blot of CSF1R signaling in BMDM; format: cell-based, mouse; settings: BMDM cells, CSF1 stimulation
# Outline: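 Fresh mouse BMDMs (2.5 × 10^6/well) were grown 7 days with 10 ng/mL CSF1, with a medium change at day 3. Cells were serum-starved 6 h, given test compound for 2 h, then stimulated with 50 ng/mL CSF1 for 15 min. BCA-normalized SDS lysates were blotted for p-CSF1R, CSF1R, p-AKT and AKT. Densitometry was normalized to tubulin across three independent repeats.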
# c-Kit = c-Kit (Homo sapiens, UniProt P10721); assay: ELISA kinase assay; format: biochemical
# VEGFR-1 = VEGFR-1 (Homo sapiens, UniProt P17948); assay: ELISA kinase assay; format: biochemical
# mouse glioma GL261-luc = assay: Intracranial GL261-luc model in immunocompetent mice; format: in vivo, C57BL/6 mice
# Outline: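 Male C57BL/6 mice aged 4–6 weeks received 2 × 10^5 GL261-luc cells intracranially into the right frontal lobe. About 5 days after inoculation, mice were randomized by IVIS bioluminescence. Brain signal was then imaged once or twice weekly.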
# c-Kit (D816H) = c-Kit (D816H) (Homo sapiens, UniProt P10721, D816H); assay: ELISA kinase assay; format: biochemical
# [9] = tested on: phosphorylation of RET in tumor tissue; assay: RET phosphorylation in tumor tissue; format: in vivo; settings: data not shown
# DBT mouse glioma [10] = assay: DBT model, combination with anti-PD-1; format: in vivo, BALB/c mice; settings: SYHA1813 5 mg/kg p.o. twice daily, anti-PD-1 200 μg i.p. twice a week, or both
# tube formation of HUVECs = assay: Tube formation assay; format: cell-based, Human; settings: VEGF 100 ng/mL, 8 h, concentration-dependent
# Outline: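 HUVECs were starved 24 h, then seeded at 20,000 cells/well on growth-factor-reduced Matrigel. Graded test compound concentrations and VEGF (final 100 ng/mL) were added for 8 h. Tubes were photographed through a stereoscope at 4×.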
# [11] = Pharmacokinetics and brain distribution; format: in vivo, CD-1 mice; settings: male, CD-1, mouse, po, 10 mg/kg
# Outline: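 Thirty male CD-1 mice were split into six groups, one per sampling time (0.5, 1, 2, 4, 8, 24 h), after a single oral 10 mg/kg dose. Plasma was taken from retro-orbital blood. Brains were collected after intracardial perfusion, rinsed in saline, blotted, weighed and homogenized in MeOH-ACN (1/1, 5 mL/g tissue).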
# glioma cell lines = assay: Cell viability; format: cell-based; settings: read-out: IC50 against glioma cell lines
# Outline: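 GL261, DBT, D283, U87MG and U251 cells were plated, left overnight, then given a range of test compound concentrations for 72 h at 37 °C, 5% CO2. Growth was read by CCK-8. D283 was grown in MEM with 10% FBS, 1% NEAA and 1% NaP. Lines were STR-authenticated.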
# CSF1R = CSF1R (Homo sapiens, UniProt P07333); assay: Surface plasmon resonance; format: binding; settings: Biacore 8K, protein immobilized on CM5 chip
# Outline: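 Human CSF1R was directly immobilized on a CM5 chip (Biacore 8K), with test compound as analyte. Multi-cycle kinetics used 180 s injection and 180 s dissociation.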
# panel of 328 kinases = assay: Kinase profiling, whole panel; format: biochemical, human; settings: 0.1 μmol/L SYHA1813
# c-Kit, sequence (P10721 26-976): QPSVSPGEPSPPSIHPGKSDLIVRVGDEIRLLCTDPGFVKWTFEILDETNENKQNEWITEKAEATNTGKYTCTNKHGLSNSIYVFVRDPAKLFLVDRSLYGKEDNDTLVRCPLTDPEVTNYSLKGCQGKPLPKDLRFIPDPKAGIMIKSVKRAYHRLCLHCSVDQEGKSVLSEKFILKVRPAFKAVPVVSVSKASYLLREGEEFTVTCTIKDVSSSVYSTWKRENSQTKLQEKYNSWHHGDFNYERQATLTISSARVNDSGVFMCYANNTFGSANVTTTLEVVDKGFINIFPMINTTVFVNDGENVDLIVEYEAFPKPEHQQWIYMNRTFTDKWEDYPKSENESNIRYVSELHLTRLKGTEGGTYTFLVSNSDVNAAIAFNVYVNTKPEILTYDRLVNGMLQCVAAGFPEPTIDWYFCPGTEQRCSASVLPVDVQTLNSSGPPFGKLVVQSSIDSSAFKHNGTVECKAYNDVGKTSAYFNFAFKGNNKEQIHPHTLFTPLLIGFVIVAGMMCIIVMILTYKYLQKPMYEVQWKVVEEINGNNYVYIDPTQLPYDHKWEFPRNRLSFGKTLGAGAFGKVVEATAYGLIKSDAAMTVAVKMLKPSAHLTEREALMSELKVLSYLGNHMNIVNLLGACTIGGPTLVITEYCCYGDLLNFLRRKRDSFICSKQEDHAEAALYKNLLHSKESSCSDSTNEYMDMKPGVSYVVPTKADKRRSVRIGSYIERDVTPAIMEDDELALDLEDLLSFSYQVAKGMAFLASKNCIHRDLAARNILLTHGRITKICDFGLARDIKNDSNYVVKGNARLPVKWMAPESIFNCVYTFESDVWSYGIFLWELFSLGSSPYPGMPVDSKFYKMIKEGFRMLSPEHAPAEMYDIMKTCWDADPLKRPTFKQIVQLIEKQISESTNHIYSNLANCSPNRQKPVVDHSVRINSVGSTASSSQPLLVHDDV
# VEGFR-1, sequence (P17948 27-1338): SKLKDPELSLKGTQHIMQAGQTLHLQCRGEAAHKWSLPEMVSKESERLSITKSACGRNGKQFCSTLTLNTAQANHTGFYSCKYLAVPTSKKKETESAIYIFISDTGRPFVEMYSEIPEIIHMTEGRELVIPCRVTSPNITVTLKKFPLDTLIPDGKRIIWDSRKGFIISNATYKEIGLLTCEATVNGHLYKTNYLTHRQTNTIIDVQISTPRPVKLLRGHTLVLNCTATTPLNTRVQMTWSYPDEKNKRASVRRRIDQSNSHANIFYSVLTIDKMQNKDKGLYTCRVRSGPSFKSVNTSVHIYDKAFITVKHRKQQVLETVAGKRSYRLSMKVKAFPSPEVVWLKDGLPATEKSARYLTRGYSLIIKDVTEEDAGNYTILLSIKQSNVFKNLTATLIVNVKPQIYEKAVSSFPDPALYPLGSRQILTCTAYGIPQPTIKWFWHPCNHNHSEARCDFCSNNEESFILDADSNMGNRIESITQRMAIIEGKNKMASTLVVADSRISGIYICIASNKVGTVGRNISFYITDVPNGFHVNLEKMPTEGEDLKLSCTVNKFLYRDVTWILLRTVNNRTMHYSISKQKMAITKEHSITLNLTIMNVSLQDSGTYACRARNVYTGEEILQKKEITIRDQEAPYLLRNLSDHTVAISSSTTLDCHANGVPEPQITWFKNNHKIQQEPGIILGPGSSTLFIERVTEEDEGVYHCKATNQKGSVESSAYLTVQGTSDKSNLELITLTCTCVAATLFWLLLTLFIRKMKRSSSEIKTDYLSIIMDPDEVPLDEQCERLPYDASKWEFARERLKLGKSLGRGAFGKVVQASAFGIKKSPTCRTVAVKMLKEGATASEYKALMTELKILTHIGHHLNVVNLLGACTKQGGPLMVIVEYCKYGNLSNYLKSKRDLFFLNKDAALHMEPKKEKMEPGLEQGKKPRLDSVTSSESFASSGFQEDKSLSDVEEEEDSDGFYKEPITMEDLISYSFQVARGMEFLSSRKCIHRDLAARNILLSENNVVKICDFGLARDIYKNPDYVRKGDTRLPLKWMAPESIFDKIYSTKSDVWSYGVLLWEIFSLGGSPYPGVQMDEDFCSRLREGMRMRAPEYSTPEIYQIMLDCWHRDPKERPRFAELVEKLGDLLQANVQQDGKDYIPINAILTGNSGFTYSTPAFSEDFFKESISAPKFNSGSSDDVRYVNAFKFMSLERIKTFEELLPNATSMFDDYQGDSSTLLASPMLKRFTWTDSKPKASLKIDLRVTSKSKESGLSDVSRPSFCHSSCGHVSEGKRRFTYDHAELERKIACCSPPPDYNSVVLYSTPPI
# CSF1R, sequence (P07333 20-972): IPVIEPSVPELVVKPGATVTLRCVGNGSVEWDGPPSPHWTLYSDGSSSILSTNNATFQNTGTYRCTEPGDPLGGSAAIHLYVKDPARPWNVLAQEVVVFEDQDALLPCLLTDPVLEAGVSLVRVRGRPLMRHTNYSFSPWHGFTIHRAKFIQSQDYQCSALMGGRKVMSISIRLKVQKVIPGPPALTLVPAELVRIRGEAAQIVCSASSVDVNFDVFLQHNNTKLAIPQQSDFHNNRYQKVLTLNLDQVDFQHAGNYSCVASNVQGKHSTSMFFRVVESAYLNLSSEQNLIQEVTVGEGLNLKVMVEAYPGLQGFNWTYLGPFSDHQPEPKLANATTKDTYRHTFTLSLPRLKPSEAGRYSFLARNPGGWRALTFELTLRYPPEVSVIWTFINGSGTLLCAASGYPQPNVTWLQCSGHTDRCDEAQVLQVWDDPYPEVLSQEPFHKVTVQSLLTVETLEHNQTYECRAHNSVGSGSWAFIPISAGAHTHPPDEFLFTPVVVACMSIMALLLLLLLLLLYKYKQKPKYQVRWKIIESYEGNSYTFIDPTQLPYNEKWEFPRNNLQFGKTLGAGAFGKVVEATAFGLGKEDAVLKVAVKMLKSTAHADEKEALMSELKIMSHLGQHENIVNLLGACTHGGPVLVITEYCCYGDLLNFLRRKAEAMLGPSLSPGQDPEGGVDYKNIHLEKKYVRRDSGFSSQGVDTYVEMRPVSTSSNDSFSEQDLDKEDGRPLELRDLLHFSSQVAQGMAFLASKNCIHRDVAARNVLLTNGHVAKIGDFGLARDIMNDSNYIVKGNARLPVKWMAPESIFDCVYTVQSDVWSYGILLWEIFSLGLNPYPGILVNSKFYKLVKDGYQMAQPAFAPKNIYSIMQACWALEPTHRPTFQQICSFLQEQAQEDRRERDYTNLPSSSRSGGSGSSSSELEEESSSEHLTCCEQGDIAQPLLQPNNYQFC
# VEGFR-3, sequence (P35916 25-1363): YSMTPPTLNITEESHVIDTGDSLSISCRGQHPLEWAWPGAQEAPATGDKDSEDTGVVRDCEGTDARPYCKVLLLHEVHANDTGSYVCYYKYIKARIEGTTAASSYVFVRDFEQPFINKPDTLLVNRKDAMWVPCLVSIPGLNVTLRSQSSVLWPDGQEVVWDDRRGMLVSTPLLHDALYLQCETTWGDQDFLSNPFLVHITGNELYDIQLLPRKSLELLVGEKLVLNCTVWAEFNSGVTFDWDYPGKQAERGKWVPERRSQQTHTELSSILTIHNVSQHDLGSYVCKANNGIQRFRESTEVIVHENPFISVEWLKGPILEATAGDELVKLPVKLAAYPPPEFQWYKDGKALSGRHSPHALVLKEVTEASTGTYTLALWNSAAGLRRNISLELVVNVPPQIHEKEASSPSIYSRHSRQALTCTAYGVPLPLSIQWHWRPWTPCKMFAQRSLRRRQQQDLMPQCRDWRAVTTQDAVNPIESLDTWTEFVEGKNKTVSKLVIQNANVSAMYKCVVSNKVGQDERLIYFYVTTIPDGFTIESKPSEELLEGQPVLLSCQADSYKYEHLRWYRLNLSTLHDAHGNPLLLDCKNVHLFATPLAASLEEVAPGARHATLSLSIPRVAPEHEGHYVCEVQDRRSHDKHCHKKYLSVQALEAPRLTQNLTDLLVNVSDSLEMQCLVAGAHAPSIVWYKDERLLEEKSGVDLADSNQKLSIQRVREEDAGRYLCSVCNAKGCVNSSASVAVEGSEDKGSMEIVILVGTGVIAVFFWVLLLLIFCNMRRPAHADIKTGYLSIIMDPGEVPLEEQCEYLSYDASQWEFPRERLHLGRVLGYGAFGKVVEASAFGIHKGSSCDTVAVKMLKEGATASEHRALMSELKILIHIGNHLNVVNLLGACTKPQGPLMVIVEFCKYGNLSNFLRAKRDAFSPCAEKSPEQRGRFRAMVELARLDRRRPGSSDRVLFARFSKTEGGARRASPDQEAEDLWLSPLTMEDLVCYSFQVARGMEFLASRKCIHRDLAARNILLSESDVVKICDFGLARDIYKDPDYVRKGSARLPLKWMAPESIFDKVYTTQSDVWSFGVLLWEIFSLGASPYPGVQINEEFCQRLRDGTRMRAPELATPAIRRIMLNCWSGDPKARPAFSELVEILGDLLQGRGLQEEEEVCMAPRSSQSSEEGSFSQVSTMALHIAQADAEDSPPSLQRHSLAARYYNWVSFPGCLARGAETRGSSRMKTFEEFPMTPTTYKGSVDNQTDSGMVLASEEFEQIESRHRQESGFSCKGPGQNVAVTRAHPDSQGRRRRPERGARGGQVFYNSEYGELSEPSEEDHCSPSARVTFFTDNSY
# c-Kit (D816H), sequence (P10721 26-976 D816H): as the sequence (P10721 26-976) above, with D791H counted along it
smiles,measurement,setting,value
"CNC(=O)c1ccccc1Sc1ccc2c(/C=C/c3ccccn3)n[nH]c2c1 [Axitinib, reference compound]",median survival time,[1]; 40 mg/kg orally twice daily,41 days
same,expression of angiogenic markers CD31 and CD105,[2],effectively suppressed
same,expression of M2 phenotype macrophage marker(s) (CD206),[2],no significant changes
"FC(F)(F)c1ccc(CNc2ccc(Cc3c[nH]c4ncc(Cl)cc34)cn2)cn1 [PLX3397, reference compound]",expression of M2 markers CD206 and ARG1,[3],significant decrease
"Cc1cc(NC(=O)c2cccc3cc(-c4cccc5[nH]nc(N)c45)ccc23)ccc1F [SYHA1813, 6-(3-amino-1H-indazol-4-yl)-N-(4-fluoro-3-methylphenyl)-1-naphthamide]",cytotoxicity to cells with high expression of Aurora-B,[4],no apparent cytotoxicity
same,Response Assessment in Neuro-Oncology (RANO),"[5]; 5 mg once daily, 4 cycles, recurrent anaplastic oligodendrocytoma patient",stable disease
same,contrast-enhancement on T1-weighted images and vasogenic edema on FLAIR images,"[5]; 15 mg/day, recurrent GBM (WHO IV) patient, first follow-up",drastic reduction
same,median survival time,[1]; 20 mg/kg orally twice daily,54 days
same,first death of mice,"[1]; 40 mg/kg group, control Day 31",43 days
same,death of the last mouse,"[1]; 40 mg/kg group, control Day 52",75 days
same,median survival time,[1]; 40 mg/kg orally twice daily,58.5 days
same,expression of M2 markers CD206 and ARG1,[3],significant decrease
same,IC50,PDGFRα (V561D),2.4 nM
same,IC50,HUVEC,13 nM
same,tumor growth in D283 xenograft,[6],effectively inhibited tumor growth
same,IC50,VEGFR-3,4.3 nM
same,neovascularization in chick embryos,[7],significantly inhibited
same,tumor growth of DBT glioma and tumor weight,DBT mouse glioma [8]; BALB/c mice,suppressed
same,CD8+ T cells in tumor tissue,DBT mouse glioma [8]; IHC,dramatically increased
same,phosphorylation of CSF1R and activation of downstream AKT,phosphorylation of CSF1R,dramatically blocked
same,IC50,c-Kit,162 nM
same,IC50,VEGFR-1,2.8 nM
same,median survival time,mouse glioma GL261-luc,prolonged median survival time
same,IC50,c-Kit (D816H),134 nM
same,phosphorylation of RET in tumor tissue,[9],rarely inhibited
same,tumor growth,DBT mouse glioma [10],slightly inhibited
same,tube formation of HUVECs,tube formation of HUVECs,considerably blocked
same,Cmax,[11]; brain,1210 ng/g
same,AUC(0-t),[11]; plasma,4540 ng·h/mL
same,Cmax,[11]; plasma,1420 ng/mL
same,IC50,glioma cell lines,> 20000 nM
same,tumor volume reduced,[2]; 5 mg/kg orally twice daily,67.7%
same,tumor volume reduced,[2]; 10 mg/kg orally twice daily,81.0%
same,body weight of the animals,"[2]; U251, U87MG and D283 xenograft models",not significantly changed
same,expression of angiogenic markers CD31 and CD105,[2],dramatically reduced
same,expression of M2 phenotype macrophage marker(s) (CD206),[2],significantly inhibited
same,SPR binding to CSF1R,CSF1R,robust binding signal
same,"inhibition relative to the control, most of the kinases",panel of 328 kinases,less than 80%
"Cn1nnc2c(C(N)=O)ncn2c1=O [TMZ, temozolomide, reference compound]",tumor growth in D283 xenograft,[6],dramatically insensitive
